NF-kB expr up – compounds increasing NF-kB expression in human neuronal cells; NF-kB reporter expression; hits give high values; fold change at 12.5 µM; 1.6% of 190,000 active; in the data active = fold change above about 3.3
STAT1 activator – STAT1 signaling activation; NIH 3T3 STAT1-luciferase reporter, IFN-gamma, luminescence; 100% = IFN-gamma alone, no compound; activation (% of control), % at 5.5 µM; 2.6% of 200,000 active; AID 932;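 active = activation above the screen-wide mean activation plus 3 SD, cut at about 130% in these data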
FLuc stim CS – affects firefly luciferase, flagging false hits in luciferase stimulation screens. P08659. ATPlite luciferase biochemical, luminescence, 10 min; 0 = ATP-free wells, 1 = DMSO control. activation factor at 10 µM. 200,000 tested, under 10 active;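 active = luciferase activation factor, scaled between plate controls, of at least 2 with compound at 10 µM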
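test system = cell-free luciferase reagent | medium = PBS as buffer for the ATP substrate | dosing = test compounds dosed from 2 mM stocks in 100% DMSO | incubation = 10 min at ambient temperature | detection = luminescence measurement of luciferase light output | benchmarks = low control with PBS replacing ATP, high control enzyme plus ATP without compound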
FLuc inhib CS – counter-screen for luciferase assay inhibitors: firefly luciferase inhibition; inhibition, % at 10 µM; 1.5% of 200,000 active; ATPLite firefly luciferase biochemical luminescence, 10 min; AID 1006;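 active = inhibition above about 50% when tested at 10 µM, limit read from the data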
APP 5'UTR act – APP 5'UTR luciferase reporter activation. SH-SY5Y APP 5'UTR luciferase reporter, luminescence; zero percent = DMSO vehicle wells. activation, % at 2 µM. 1% of 190,000 active;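 active = activation above a set limit, based on mean plus 3 SD of controls, cut at about 140% in these data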
SDO1 yeast rescue – compounds rescuing growth of sdo1-depleted yeast, bone marrow failure model | S. cerevisiae sdo1-depleted JHY4D growth rescue, OD600 30 h; hits give high values; pdr5 snq2 efflux-pump mutant strain | AID 817 | z-score at 10 µM | 0.21% of 140,000 active;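 active = z-score above 3 at both the 24 hr and the 30 hr optical density reads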
Hits are given with their value; – = inactive; · = no result given. Hits are enriched below; roughly 4.3% of the tested compounds scored in any of these assays.

SMILES | NF-kB expr up | STAT1 activator | FLuc stim CS | FLuc inhib CS | APP 5'UTR act | SDO1 yeast rescue
Cc1ccc(C(=O)CC(=O)c2cc(Cl)ccc2O)cc1 | 4.3 | – | – | – | – | –
c1ccc2c(C3=NNC(=NC4CC4)SC3)c[nH]c2c1 | – | – | – | 53 | – | –
O=C(Nc1ccccc1)Nc1cccc2nsnc12 | 4.3 | 140 | – | – | – | ·
COc1ccc(-c2cc(-c3ccccc3)c(C#N)c(S(C)(=O)=O)n2)cc1 | 6.3 | – | – | – | – | –
Cc1cccn2cc(-c3ccc(F)cc3)nc12 | 5.8 | 130 | – | 59 | – | –
O=C1c2ccccc2C(=O)N1CCOc1ccccc1 | · | 135 | · | · | – | ·
Nc1nc(N)nc(-c2ccc(Cl)cc2)n1 | – | – | – | – | – | –
Cc1nc(C(C)NC(=O)CCc2nnc(CCCc3ccccc3)o2)c(C)s1 (stereo unspecified) | – | 148.8 | – | – | – | ·
Cc1nc2ccccn2c1C(=O)/C=C/c1ccc(F)cc1 | 3.4 | 129 | – | – | – | –
COC(=O)c1c(-c2ccc(F)cc2)csc1NC(=O)c1ccco1 | – | 146 | – | – | – | –
Nc1nc2nccc(-c3ccc(Cl)cc3)n2n1 | – | – | – | 51.3 | – | –
COc1cc(/C=C/[N+](=O)[O-])ccc1OCc1cccc(C(=O)O)c1 | 4.4 | – | – | – | – | ·
COC(=O)c1ccc(N2C(=O)C3CC(C)=C(C)CC3C2=O)cc1 (stereo unspecified) | · | – | – | – | – | ·
Cc1nc2cc(-c3ccsc3-n3c(C)ccc3C)[nH]n2c(=O)c1Cl | – | – | – | – | – | –
CCCCNC(=O)C1CC(c2cccc([N+](=O)[O-])c2)=NO1 (stereo unspecified) | 3.5 | 140.3 | – | – | – | –
Cc1ccccc1OCCNC(=O)c1ccc2ccccc2n1 | – | 141 | – | – | 146 | –
O=C(O)C/C(=C\c1ccc(Cl)cc1)c1nc2ccccc2o1 | – | – | – | – | – | ·
COC(=O)c1sccc1NC(=O)Nc1ccc(Cl)c(Cl)c1 | – | 144 | – | – | – | –
COc1cc(O)c(/C=N/NC(=O)c2ccncc2)c(OC)c1[N+](=O)[O-] | – | – | – | – | – | ·
Cc1ccccc1NC(=O)c1cnc2ccccn2c1=O | – | – | – | 82.3 | – | –
Cc1cc(NC(=O)NC(=O)c2cccc(OC(F)(F)C(F)F)c2)n[nH]1 | – | 132 | – | – | – | –
Cc1ccc(C)c(Nc2nc(N)c3ccccc3n2)c1 | – | – | – | 66 | 184 | ·
COC(=O)c1cccc(NC(=O)Nc2ccc(Cl)c(Cl)c2)c1 | – | – | – | – | – | –
O=C(Nc1ccc2c(c1)OCO2)c1ccncc1 | – | – | – | – | – | –
COc1ccc(NC(=O)C(CC(=O)O)C(C)c2ccccc2)cc1 (stereo unspecified) | – | – | – | – | – | ·
SMILES | NF-kB expr up | STAT1 activator | FLuc stim CS | FLuc inhib CS | APP 5'UTR act | SDO1 yeast rescue
CC(C)CCn1cnc2c(sc3nc4c(cc32)CSC(C)(C)C4)c1=O | – | – | – | – | 230.9 | –
COc1ccc2nc(NC(=O)c3ccc4ncsc4c3)sc2c1 | – | 141.7 | – | – | – | –
O=C(c1ccc(Cl)s1)N1CCOCC1 | – | – | – | – | – | –
O=c1c2c(nc3cc(-c4ccccc4)[nH]n13)CCS2 | 7.7 | – | – | 60 | – | –
CC(=O)NNc1ncnc2c1cnn2-c1ccc(C)c(C)c1 | – | – | – | – | – | ·
CC1CN(C(=S)SCCN2Cc3ccccc3C2=O)CC(C)O1 (stereo unspecified) | – | – | – | – | – | –
CS(=O)(=O)N1CCN(C(=O)c2cc(-c3ccncc3)nc3ccc(Cl)cc23)CC1 | – | – | – | – | – | –
Cc1noc(C)c1COC(=O)c1ccc(-c2nc3ccccc3s2)s1 | – | – | – | – | – | –
C(=N\Nc1ccc2ccccc2n1)/c1ccc2c(c1)OCCO2 | – | – | – | 93.1 | – | ·
Fc1ccc(N/N=C/c2ccc(N3CCOCC3)cc2)c(F)c1 | 3.57 | 131.1 | – | – | – | ·
COC(=O)c1ccc(Oc2ccc(C(F)(F)F)cn2)cc1 | – | – | – | – | – | ·
N/C(=N\OC(=O)CC1CCCCC1)c1ccccn1 | 4.8 | – | – | 81 | – | –
O=C1CC(C(F)(F)C(F)(F)C(F)(F)F)=Nc2ccccc2N1 | – | – | – | – | – | –

Source: PubChem BioAssay
